# Active and inactive are the calls of the source. No cut-off for these calls is given here.
# How the values were obtained:
# [1] = target: Serine/threonine-protein kinase mTOR (Homo sapiens, UniProt P42345); assay: Inhibition of recombinant human GST-tagged mTOR catalytic domain (1360 to 2549 residues) expressed in baculovirus expression system using GFP-4E-BP1 as substrate preincubated for 15 mins followed by substrate addition and measured after 60 mins by TR-FRET assay
# Method in brief: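 Recombinant mTOR (FRAP1) was preincubated 15 min with serially diluted compound (10 µM–0.0005 µM, DMSO) in kinase buffer, 10 µL reaction. GFP-4E-BP1 (400 nM final) and ATP (8 µM final) were added and the reaction ran 1 h at RT. Quench buffer with Tb-anti-p4E-BP1 (pThr46) was added for 1 h at RT. TR-FRET 520/486 nm ratio was fitted by four-parameter sigmoidal regression.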
# [2] = Metabolic stability in dog liver microsomes assessed as parent compound remaining at 10 uM remaining after 120 mins in presence of NADPH by HPLC analysis; type: ADME, Canis lupus familiaris, Microsome; conditions: read-out: Stabilty
# Method in brief: (§1)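 Compound at 10 µM was incubated with 0.5 mg/mL liver microsomes and 1 mM NADPH (final). Samples were taken at 0, 15, 30, 60 and 120 min and stopped with acetonitrile, then centrifuged and the supernatant analysed by HPLC. Percent parent remaining was set relative to the 0 min peak area (100%).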
# [3] = Metabolic stability in mouse liver microsomes assessed as parent compound remaining at 10 uM remaining after 120 mins in presence of NADPH by HPLC analysis; type: ADME, Microsome; conditions: read-out: Stabilty; method in brief: as §1
# Homo sapiens = species on record: Homo sapiens; assay: Channel blockade of human ERG G601S mutant expressed in mammalian expression system assessed as effect on surface expression of channel at 1 to 30 uM by HERG-Lite assay; conditions: dose microM 1-30
# Method in brief: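 HERG-lite assay scoring both channel blocking and trafficking inhibition, with test compound at 1, 10 and 30 µM. Geldanamycin (1 µM) served as the trafficking-inhibition reference and astemizole as the standard hERG binder.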
# Cytochrome P450 3A4 = Cytochrome P450 3A4 (Homo sapiens, UniProt P08684); assay: Inhibition of CYP3A4 in human liver microsomes using isoform-specific probe substrates preincubated for 5 mins followed by NADPH addition by LC-MS/MS analysis; type: ADME
# Sequence of Cytochrome P450 3A4 (P08684 whole entry, canonical isoform): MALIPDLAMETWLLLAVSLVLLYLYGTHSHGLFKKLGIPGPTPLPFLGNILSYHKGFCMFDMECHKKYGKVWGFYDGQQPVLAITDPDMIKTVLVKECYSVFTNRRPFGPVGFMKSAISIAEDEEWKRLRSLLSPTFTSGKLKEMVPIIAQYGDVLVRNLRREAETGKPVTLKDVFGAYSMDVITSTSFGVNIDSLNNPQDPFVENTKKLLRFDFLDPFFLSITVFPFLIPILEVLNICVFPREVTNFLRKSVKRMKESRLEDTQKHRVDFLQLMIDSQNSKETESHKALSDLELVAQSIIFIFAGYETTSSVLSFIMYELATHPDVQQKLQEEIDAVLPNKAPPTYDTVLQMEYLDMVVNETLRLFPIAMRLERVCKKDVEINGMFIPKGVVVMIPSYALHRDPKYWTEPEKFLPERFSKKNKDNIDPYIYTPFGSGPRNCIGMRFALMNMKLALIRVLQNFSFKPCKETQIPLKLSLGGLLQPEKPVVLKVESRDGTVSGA
# Method in brief: (§2)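 Human liver microsomes premixed with buffer and a CYP-specific FDA-recommended probe substrate, then spiked with inhibitor, in duplicate. After 5 min preincubation at 37 °C, reaction started with NADPH and run at 37 °C for a set time, then quenched. Metabolite formation quantified by HPLC/LC-MS/MS to derive the concentration giving 50% inhibition.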
# Cytochrome P450 2C19 = Cytochrome P450 2C19 (Homo sapiens, UniProt P33261); assay: Inhibition of CYP2C19 in human liver microsomes using isoform-specific probe substrates preincubated for 5 mins followed by NADPH addition by LC-MS/MS analysis; type: ADME; method in brief: as §2
# Sequence of Cytochrome P450 2C19 (P33261 whole entry, canonical isoform): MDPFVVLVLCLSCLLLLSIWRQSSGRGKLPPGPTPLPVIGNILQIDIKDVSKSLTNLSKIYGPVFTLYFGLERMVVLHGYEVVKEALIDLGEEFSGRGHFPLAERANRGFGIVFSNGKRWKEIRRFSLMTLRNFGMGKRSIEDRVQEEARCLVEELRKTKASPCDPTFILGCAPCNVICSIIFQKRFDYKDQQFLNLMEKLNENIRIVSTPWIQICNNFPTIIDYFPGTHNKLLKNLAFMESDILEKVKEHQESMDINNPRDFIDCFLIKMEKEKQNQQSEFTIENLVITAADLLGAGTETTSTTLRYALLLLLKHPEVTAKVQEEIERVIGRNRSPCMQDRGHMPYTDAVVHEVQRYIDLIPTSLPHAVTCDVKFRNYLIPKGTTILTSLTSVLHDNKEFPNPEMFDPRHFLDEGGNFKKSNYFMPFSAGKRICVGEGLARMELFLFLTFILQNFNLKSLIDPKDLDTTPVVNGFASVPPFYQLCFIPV
# [4] = target: RAC-alpha serine/threonine-protein kinase (Homo sapiens) (UniProt P31749); assay: Inhibition of human AKT1 at 1 uM using fluorescently labeled peptide substrate measured after 3 hrs by microfluidic mobility shift assay relative to control
# Sequence of RAC-alpha serine/threonine-protein kinase (Homo sapiens) (P31749 whole entry): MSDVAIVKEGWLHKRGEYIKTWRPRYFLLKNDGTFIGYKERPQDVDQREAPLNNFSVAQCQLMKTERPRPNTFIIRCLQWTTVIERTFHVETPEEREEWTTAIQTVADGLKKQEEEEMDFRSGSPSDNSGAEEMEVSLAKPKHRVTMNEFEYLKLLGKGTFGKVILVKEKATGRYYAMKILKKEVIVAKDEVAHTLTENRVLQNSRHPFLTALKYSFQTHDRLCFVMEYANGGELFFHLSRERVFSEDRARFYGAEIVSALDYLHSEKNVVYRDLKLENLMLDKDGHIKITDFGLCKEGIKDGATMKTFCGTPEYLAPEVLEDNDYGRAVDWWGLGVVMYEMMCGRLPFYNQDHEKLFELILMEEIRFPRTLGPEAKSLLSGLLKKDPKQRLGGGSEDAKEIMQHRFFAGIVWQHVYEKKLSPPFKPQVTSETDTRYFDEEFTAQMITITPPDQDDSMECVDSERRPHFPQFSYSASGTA
# Method in brief: (§3)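 Single-concentration screen at 1 µM in duplicate, 1% final DMSO. Kinase (typically 1 nM), fluorescently labeled peptide substrate (typically 1 µM), ATP at Km and Mg²⁺ incubated about 3 h at 25 °C, then EDTA-quenched. Substrate and phosphorylated product separated by microfluidic electrophoresis and quantified by fluorescence.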
# [5] = target: Dual specificity mitogen-activated protein kinase kinase 2 (Homo sapiens) (UniProt P36507); assay: Inhibition of human MEK2 at 1 uM using fluorescently labeled peptide substrate measured after 3 hrs by microfluidic mobility shift assay relative to control; method in brief: as §3
# Sequence of Dual specificity mitogen-activated protein kinase kinase 2 (Homo sapiens) (P36507 whole entry, canonical isoform): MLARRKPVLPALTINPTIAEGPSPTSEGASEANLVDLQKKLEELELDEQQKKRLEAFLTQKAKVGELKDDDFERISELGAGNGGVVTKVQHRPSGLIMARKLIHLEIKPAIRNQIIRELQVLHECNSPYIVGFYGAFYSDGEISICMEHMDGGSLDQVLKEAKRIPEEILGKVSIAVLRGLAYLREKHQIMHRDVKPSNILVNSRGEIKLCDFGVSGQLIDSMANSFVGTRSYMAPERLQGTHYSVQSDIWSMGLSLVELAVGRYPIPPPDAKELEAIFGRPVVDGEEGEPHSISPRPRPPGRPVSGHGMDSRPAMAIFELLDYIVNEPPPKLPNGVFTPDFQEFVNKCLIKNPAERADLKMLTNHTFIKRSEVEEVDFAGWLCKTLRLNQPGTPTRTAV
# [6] = target: Phosphatidylinositol 4,5-bisphosphate 3-kinase catalytic subunit beta isoform (Homo sapiens) (UniProt P42338); assay: Inhibition of human PI3kbeta at 1 uM using fluorescently labeled peptide substrate measured after 3 hrs by microfluidic mobility shift assay relative to control; method in brief: as §3
# Sequence of Phosphatidylinositol 4,5-bisphosphate 3-kinase catalytic subunit beta isoform (Homo sapiens) (P42338 whole entry, looked up, canonical isoform): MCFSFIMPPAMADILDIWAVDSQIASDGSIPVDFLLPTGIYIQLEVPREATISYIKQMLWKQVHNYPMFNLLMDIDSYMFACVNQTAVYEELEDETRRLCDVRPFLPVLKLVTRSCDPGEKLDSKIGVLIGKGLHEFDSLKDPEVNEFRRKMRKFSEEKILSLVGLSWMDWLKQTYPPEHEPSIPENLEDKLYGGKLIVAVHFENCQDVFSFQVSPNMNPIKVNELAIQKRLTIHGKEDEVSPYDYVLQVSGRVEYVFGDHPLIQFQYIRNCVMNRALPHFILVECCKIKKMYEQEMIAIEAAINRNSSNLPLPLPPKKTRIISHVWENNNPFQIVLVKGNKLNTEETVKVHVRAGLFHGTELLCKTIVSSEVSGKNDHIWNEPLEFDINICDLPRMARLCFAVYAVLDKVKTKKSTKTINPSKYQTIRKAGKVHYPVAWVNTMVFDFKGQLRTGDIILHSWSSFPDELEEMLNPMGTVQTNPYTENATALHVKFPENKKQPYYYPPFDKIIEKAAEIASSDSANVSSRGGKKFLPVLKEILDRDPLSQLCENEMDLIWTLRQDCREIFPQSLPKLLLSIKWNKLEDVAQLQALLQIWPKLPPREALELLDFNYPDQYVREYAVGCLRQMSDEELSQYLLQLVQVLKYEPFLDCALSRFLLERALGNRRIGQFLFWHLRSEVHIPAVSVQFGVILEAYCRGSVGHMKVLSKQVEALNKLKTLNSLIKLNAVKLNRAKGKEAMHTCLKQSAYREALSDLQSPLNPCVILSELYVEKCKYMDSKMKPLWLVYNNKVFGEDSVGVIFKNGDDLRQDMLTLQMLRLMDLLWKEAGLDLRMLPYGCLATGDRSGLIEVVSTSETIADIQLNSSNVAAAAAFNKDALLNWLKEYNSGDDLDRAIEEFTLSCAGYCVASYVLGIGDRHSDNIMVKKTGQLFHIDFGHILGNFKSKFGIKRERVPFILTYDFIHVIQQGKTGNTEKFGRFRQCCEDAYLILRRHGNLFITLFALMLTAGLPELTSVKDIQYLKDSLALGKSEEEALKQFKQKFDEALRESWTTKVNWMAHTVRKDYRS
# [7] = target: Phosphatidylinositol 4-kinase beta (Homo sapiens) (UniProt Q9UBF8); assay: Inhibition of human PI4kbeta at 1 uM using fluorescently labeled peptide substrate measured after 3 hrs by microfluidic mobility shift assay relative to control; method in brief: as §3
# Sequence of Phosphatidylinositol 4-kinase beta (Homo sapiens) (Q9UBF8 2-816 limits assumed): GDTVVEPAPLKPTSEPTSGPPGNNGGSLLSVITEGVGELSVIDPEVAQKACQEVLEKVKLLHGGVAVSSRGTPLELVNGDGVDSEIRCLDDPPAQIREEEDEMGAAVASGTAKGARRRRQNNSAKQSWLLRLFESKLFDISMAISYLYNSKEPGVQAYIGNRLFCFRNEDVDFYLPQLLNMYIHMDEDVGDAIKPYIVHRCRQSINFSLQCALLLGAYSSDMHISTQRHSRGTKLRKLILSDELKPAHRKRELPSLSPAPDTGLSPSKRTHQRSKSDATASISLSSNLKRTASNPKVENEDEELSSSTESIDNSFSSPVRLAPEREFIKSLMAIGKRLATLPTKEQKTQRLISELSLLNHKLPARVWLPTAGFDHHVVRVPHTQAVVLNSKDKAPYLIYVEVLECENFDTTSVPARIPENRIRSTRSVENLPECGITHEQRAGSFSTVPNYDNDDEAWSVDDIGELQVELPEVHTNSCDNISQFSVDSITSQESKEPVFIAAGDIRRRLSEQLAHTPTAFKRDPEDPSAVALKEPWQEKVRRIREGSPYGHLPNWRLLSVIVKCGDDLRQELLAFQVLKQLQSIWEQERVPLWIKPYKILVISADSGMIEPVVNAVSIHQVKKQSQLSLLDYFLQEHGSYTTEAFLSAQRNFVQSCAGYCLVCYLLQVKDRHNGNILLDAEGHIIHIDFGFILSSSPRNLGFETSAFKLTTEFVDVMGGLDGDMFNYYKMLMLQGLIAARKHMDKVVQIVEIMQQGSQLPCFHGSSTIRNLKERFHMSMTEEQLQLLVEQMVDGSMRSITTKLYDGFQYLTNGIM
# [8] = target: Protein kinase C zeta type (Homo sapiens) (UniProt Q05513); assay: Inhibition of human PRKCZ at 1 uM using fluorescently labeled peptide substrate measured after 3 hrs by microfluidic mobility shift assay relative to control; method in brief: as §3
# Sequence of Protein kinase C zeta type (Homo sapiens) (Q05513 whole entry): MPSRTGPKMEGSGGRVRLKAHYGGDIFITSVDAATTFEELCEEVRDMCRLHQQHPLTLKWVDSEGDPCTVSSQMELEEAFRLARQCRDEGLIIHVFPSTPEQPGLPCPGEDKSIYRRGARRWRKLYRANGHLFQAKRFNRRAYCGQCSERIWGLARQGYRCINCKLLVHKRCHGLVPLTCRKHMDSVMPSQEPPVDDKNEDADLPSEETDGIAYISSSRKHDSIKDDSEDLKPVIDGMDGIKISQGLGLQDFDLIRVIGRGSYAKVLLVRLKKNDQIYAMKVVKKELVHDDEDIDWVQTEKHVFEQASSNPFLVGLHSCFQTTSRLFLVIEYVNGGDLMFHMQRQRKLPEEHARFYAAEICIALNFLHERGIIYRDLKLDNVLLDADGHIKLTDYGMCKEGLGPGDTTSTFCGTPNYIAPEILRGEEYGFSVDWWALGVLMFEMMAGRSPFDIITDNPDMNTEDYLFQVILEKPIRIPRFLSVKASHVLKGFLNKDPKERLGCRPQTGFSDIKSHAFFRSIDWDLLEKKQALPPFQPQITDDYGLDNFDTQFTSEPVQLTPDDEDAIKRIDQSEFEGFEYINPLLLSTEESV
# [9] = target: Cyclin-dependent kinase 7 (Homo sapiens) (UniProt P50613); assay: Inhibition of human CDK7 at 1 uM using fluorescently labeled peptide substrate measured after 3 hrs by microfluidic mobility shift assay relative to control; method in brief: as §3
# Sequence of Cyclin-dependent kinase 7 (Homo sapiens) (P50613 whole entry): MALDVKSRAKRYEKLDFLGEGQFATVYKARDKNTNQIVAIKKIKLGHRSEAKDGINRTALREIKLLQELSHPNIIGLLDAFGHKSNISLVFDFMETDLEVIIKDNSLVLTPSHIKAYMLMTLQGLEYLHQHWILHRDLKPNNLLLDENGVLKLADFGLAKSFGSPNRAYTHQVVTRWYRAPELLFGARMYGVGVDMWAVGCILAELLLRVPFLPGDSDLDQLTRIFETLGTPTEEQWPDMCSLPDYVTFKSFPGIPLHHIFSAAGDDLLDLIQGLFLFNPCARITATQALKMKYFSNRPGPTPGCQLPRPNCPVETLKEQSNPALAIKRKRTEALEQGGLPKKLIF
# [10] = Elimination half life in Swiss mouse at 10 mg/kg, po via gavage by LC-MS/MS analysis; type: ADME, organism-based; conditions: in vivo, read-out: beta t1/2 (converted)
# Method in brief: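 Female Swiss mice (n=3/group), fasted overnight, given single oral gavage dose in 0.5% CMC/0.5% Tween 80 (10 mL/kg) at 1, 3 or 10 mg/kg. Serial blood sampling at 0.16–8 h into heparinized tubes. Plasma extracted with acetonitrile containing verapamil internal standard and quantified by LC-MS/MS. Cmax, Tmax, AUC and t1/2 derived from the concentration–time profile.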
# [11] = Toxicity in Swiss mouse assessed as change in body coat at 10 mg/kg, po administered twice daily via gavage for 5 days and measuring daily during compound dosing; type: organism-based; conditions: in vivo, 120 h, time 5 day
# Method in brief: (§4)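 Female Swiss mice (3 treated, 2 vehicle controls) received oral gavage twice daily for 5 days, with compound formulated in 0.5% CMC and Tween 80. Body weight, body temperature, body coat, feed intake, eyes, feces and general activity were observed daily.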
# [12] = Toxicity in Swiss mouse assessed as effect on eyes at 10 mg/kg, po administered twice daily via gavage for 5 days and measuring daily during compound dosing; type: organism-based; conditions: in vivo, 120 h, time 5 day; method in brief: as §4
# [13] = Toxicity in Swiss mouse assessed as change in feces at 10 mg/kg, po administered twice daily via gavage for 5 days and measuring daily during compound dosing; type: organism-based; conditions: in vivo, 120 h, time 5 day; method in brief: as §4
# [14] = Toxicity in Swiss mouse assessed as morphological changes in lung at 30 mg/kg, po administered twice daily via gavage for 5 days and measured post last dose; type: organism-based; conditions: in vivo, 120 h, time 5 day
# Method in brief: (§5)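 Female Swiss mice (3 treated, 2 controls) were gavaged twice daily for 5 days, with compound in 0.5% CMC and Tween 80. After the last dosing the animals were sacrificed. Liver, kidney, lung, uterus and brain were excised and inspected visually for morphology and color change.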
# [15] = Toxicity in Swiss mouse assessed as morphological changes in brain at 30 mg/kg, po administered twice daily via gavage for 5 days and measured post last dose; type: organism-based; conditions: in vivo, 120 h, time 5 day; method in brief: as §5
# [16] = Toxicity in Swiss mouse assessed as discoloration of lung at 30 mg/kg, po administered twice daily via gavage for 5 days and measured post last dose; type: organism-based; conditions: in vivo, 120 h, time 5 day; method in brief: as §5
# [17] = Toxicity in Swiss mouse assessed as discoloration of liver at 30 mg/kg, po administered twice daily via gavage for 5 days and measured post last dose; type: organism-based; conditions: in vivo, 120 h, time 5 day; method in brief: as §5
# [18] = Drug level in Swiss mouse brain at 30 mg/kg, po administered twice daily via gavage for 5 days and measured post last dose by LC-MS/MS analysis; type: ADME, organism-based; conditions: in vivo, 120 h, time 5 day
# Method in brief: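 Female Swiss mice (n=3) given 30 mg/kg in 0.5% CMC/Tween 80 by oral gavage twice daily for 5 days, with two vehicle controls. After sacrifice, liver, kidney, lung, uterus and brain were collected, homogenized in water and solvent-extracted. Drug concentration (ng/g) measured by LC-MS/MS.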
smiles,measurement,setting,value
CN(C)C(=O)c1ccc(Oc2nc(-c3cnc(N)s3)nc(N3CCOCC3)n2)cc1,IC50,[1],0.01 µM
same,"remaining at 2 h, 10 µM",[2],105%
same,"remaining at 2 h, 10 µM",[3],103%
same,Activity,Homo sapiens,Active
same,IC50,Cytochrome P450 3A4,> 10 µM
same,IC50,Cytochrome P450 2C19,> 10 µM
same,inhibition,[4],-1%
same,inhibition,[5],1%
same,inhibition,[6],42%
same,inhibition,[7],-3%
same,inhibition,[8],0%
same,inhibition,[9],-10%
same,half-life,[10],2.52 h
same,Activity,[11],Non-Toxic
same,Activity,[12],Non-Toxic
same,Activity,[13],Non-Toxic
same,Activity,[14],Non-Toxic
same,Activity,[15],Non-Toxic
same,Activity,[16],Non-Toxic
same,Activity,[17],Toxic
same,Drug uptake,[18],Not Active

# — ChEMBL document CHEMBL4699485, “Discovery and Development of SPR519 as a Potent, Selective, and Orally Bioavailable Inhibitor of PI3Kα and mTOR Kinases for the Treatment of Solid Tumors” (J Med Chem, 2020)
